Data on eleven molecules can be found in ChEMBL document CHEMBL5380865, “Linearization of the Brevicidine and Laterocidine Lipopeptides Yields Analogues That Retain Full Antibacterial Activity” (J Med Chem, 2023).

For data set [1], the system named is Escherichia coli. In words: Antibacterial activity Escherichia coli MCR-1 assessed as inhibition of visible bacterial growth incubated for 18 hrs by microbroth dilution assay. The data set is classed as functional. The gist of the method: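 Colistin-resistant E. coli 25922 carrying MCR-1, grown from glycerol stock in kanamycin-supplemented TSB for 16 h at 37 °C, 220 rpm. Diluted 100-fold in kanamycin-supplemented TSB and grown to OD600 about 0.5, then diluted in MHB to 2 × 10^5 CFU/mL. Combined 1:1 with MHB serial dilutions of compounds. Sealed, 18 h at 37 °C, 600 rpm; lowest concentration without visible growth, triplicate technical replicates.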
Background: Broth dilution looks for growth in wells or tubes with falling amounts of substance.

The subject of a further data set is Pseudomonas aeruginosa. Nature of the data set: Antibacterial activity Pseudomonas aeruginosa PAO1 assessed as inhibition of visible bacterial growth incubated for 18 hrs by microbroth dilution assay. The class given is functional. Put shortly:
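CLSI broth microdilution. Colonies from blood agar (16 h, 37 °C) grown in TSB at 37 °C, 220 rpm, to OD600 about 0.5, then diluted in MHB to 2 × 10^5 CFU/mL. Added to DMSO-stock compounds serially diluted in MHB in polypropylene plates. Sealed, 18 h at 37 °C, 600 rpm. MIC = lowest concentration with no visible growth; three technical replicates.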

Data set [2] concerns Escherichia coli. Nature of the data set: Antibacterial activity Escherichia coli ATCC 25922 assessed as inhibition of visible bacterial growth incubated for 18 hrs by microbroth dilution assay. The data set is classed as functional. The gist of the method: (§1)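 CLSI broth microdilution. Strains streaked from glycerol stocks onto blood agar (16 h, 37 °C); single colonies grown in TSB at 37 °C, 220 rpm, to OD600 about 0.5. Diluted in MHB to 2 × 10^5 CFU/mL and mixed 1:1 with compounds serially diluted in MHB from DMSO stocks (colistin from water stocks), polypropylene plates. Sealed, 18 h at 37 °C, 600 rpm. MIC taken as lowest concentration preventing visible growth, three technical replicates.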

Another data set has as its system Klebsiella pneumoniae. Nature of the data set: Antibacterial activity Klebsiella pneumoniae ATCC 13883 assessed as inhibition of visible bacterial growth incubated for 18 hrs by microbroth dilution assay. The data set is classed as functional. Put shortly:
as §1

A further data set relates to Acinetobacter baumannii. Nature of the data set: Antibacterial activity Acinetobacter baumannii ATCC 17961 assessed as inhibition of visible bacterial growth incubated for 18 hrs by microbroth dilution assay. The class given is functional. The gist of the method: as §1
In the next data set the test system is Staphylococcus aureus. Nature of the data set: Antibacterial activity Staphylococcus aureus USA300 assessed as inhibition of visible bacterial growth incubated for 18 hrs by microbroth dilution assay. The data set is classed as functional. The gist of the method: as §1
Data set [3] can be described thus: Hemolytic activity in sheep red blood cell assessed as hemolysis at 1 to 128 ug/ml incubated for 1 hrs relative to control. The note with it: sheep red blood cells (erythrocytes), at 1 to 128 µg/mL, dose 1-128 µg/ml, read-out: Activity. The class given is toxicity, cell-based, Ovis aries, Erythrocyte. The gist of the method: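 Defibrinated sheep erythrocytes washed five times in PBS with 0.002% Tween20 and normalized so the Triton control reads 2.5–3.0 at 415 nm. Mixed 1:1 with compound serial dilutions (128–1 μg/mL) and incubated 1 h at 37 °C, 500 rpm. Supernatant A415 is background-corrected with buffer and expressed as percent of 0.1% Triton X-100 (final). Run in triplicate.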

Molecules are shown by their SMILES. In brackets after ≈: the same amount, converted by molar mass. Where a SMILES comes first, the peptide text is derived from it. [ ]: non-standard residue; d: D form. The star is where a group is joined. ξ: configuration not given here. Octanoyl(7-Me) = CC(C)CCCCCC(=O)*; Hexanoyl(4ξ-Me) = CCC(C)CCC(=O)*; dOrn = NCCC[C@@H](N)C(=O)O; Orn = NCCC[C@H](N)C(=O)O; Dap = NC[C@H](N)C(=O)O

What is called MIC is the lowest concentration found to suppress growth. As for `CC[C@H](C)[C@H](NC(=O)[C@@H](NC(=O)[C@H](Cc1c[nH]c2ccccc12)NC(=O)[C@@H](CCCN)NC(=O)CNC(=O)[C@H](C)NC(=O)[C@@H](CCCN)NC(=O)[C@@H](Cc1c[nH]c2ccccc12)NC(=O)[C@@H](Cc1ccc(O)cc1)NC(=O)[C@@H](CO)NC(=O)CCCCCC(C)C)[C@@H](C)O)C(=O)N[C@@H](CC(N)=O)C(=O)NCC(=O)NCC(N)=O` ({Octanoyl(7-Me)}-[dS][dY][dW][dOrn]AG[dOrn]WTINGG-NH2), the MIC in the data set on Escherichia coli [1] is over 32 µg/mL.
As to `CCC(C)CCC(=O)N[C@H](C)C(=O)N[C@H](Cc1ccc(O)cc1)C(=O)N[C@H](Cc1c[nH]c2ccccc12)C(=O)N[C@H](CCCN)C(=O)N[C@@H](CCCN)C(=O)NCC(=O)N[C@H](CCCN)C(=O)N[C@@H](Cc1c[nH]c2ccccc12)C(=O)N[C@H](C(=O)N[C@H](C(=O)NCC(=O)N[C@@H](CO)C(N)=O)[C@@H](C)CC)[C@@H](C)O` (stereo partly drawn) ({Hexanoyl(4ξ-Me)}-[dA][dY][dW][dOrn][Orn]G[dOrn]WTIGS-NH2), the MIC in the data set with Pseudomonas aeruginosa is 8 µg/mL (≈ 5.36 µM); in the data set with Escherichia coli [1] it was 16 µg/mL (≈ 10.7 µM); in the data set on Escherichia coli [2] it was 16 µg/mL (≈ 10.7 µM); in the data set on Klebsiella pneumoniae, 16 µg/mL (≈ 10.7 µM); with Acinetobacter baumannii, 8 µg/mL (≈ 5.36 µM); in the data set with Staphylococcus aureus it was over 32 µg/mL.
Take `CCC(C)CCC(=O)N[C@H](CC(N)=O)C(=O)N[C@H](Cc1ccc(O)cc1)C(=O)N[C@H](Cc1c[nH]c2ccccc12)C(=O)N[C@H](CCCN)C(=O)N[C@@H](CCCN)C(=O)NCC(=O)N[C@H](CCCN)C(=O)N[C@@H](Cc1c[nH]c2ccccc12)C(=O)N[C@@H](CO)C(=O)N[C@H](C(=O)NCC(N)=O)[C@@H](C)CC` (stereo partly drawn) ({Hexanoyl(4ξ-Me)}-[dN][dY][dW][dOrn][Orn]G[dOrn]WSIG-NH2): the MIC was 2 µg/mL (≈ 1.39 µM) in the data set on Pseudomonas aeruginosa; 8 µg/mL (≈ 5.57 µM) with Escherichia coli [1]; 4 µg/mL (≈ 2.79 µM) in the data set with Escherichia coli [2]; 4 µg/mL (≈ 2.79 µM) with Klebsiella pneumoniae; 8 µg/mL (≈ 5.57 µM) in the data set on Acinetobacter baumannii; over 32 µg/mL in the data set with Staphylococcus aureus.
Take `CCC(C)CCC(=O)N[C@H](CC(N)=O)C(=O)N[C@H](Cc1ccc(O)cc1)C(=O)N[C@H](Cc1c[nH]c2ccccc12)C(=O)N[C@H](CCCN)C(=O)N[C@@H](CCCN)C(=O)NCC(=O)N[C@H](C)C(=O)N[C@@H](Cc1c[nH]c2ccccc12)C(=O)N[C@H](C(=O)N[C@H](C(=O)NCC(=O)N[C@@H](CO)C(N)=O)[C@@H](C)CC)[C@@H](C)O` (stereo partly drawn) ({Hexanoyl(4ξ-Me)}-[dN][dY][dW][dOrn][Orn]G[dA]WTIGS-NH2): the MIC in the data set with Pseudomonas aeruginosa was 32 µg/mL (≈ 21.4 µM); in the data set on Escherichia coli [1], over 32 µg/mL; in the data set with Escherichia coli [2], over 32 µg/mL; in the data set on Klebsiella pneumoniae, over 32 µg/mL; in the data set on Acinetobacter baumannii it was 16 µg/mL (≈ 10.7 µM); in the data set on Staphylococcus aureus, over 32 µg/mL.
On to `CC[C@H](C)[C@H](NC(=O)[C@H](CN)NC(=O)[C@H](Cc1c[nH]c2ccccc12)NC(=O)[C@@H](CCCN)NC(=O)CNC(=O)[C@H](CCCN)NC(=O)[C@@H](CCCN)NC(=O)[C@@H](Cc1c[nH]c2ccccc12)NC(=O)[C@@H](Cc1ccc(O)cc1)NC(=O)[C@@H](CO)NC(=O)CCCCCC(C)C)C(=O)N[C@@H](CC(N)=O)C(=O)NCC(=O)NCC(N)=O` ({Octanoyl(7-Me)}-[dS][dY][dW][dOrn][Orn]G[dOrn]W[Dap]INGG-NH2), for which the hemolysis at 1 h in data set [3] is under 0.1%. Moreover, the MIC in the data set on Pseudomonas aeruginosa was found to be 18 µg/mL (≈ 11.2 µM).
Turning to `CCC(C)CCC(=O)N[C@H](CC(N)=O)C(=O)N[C@H](Cc1ccc(O)cc1)C(=O)N[C@H](Cc1c[nH]c2ccccc12)C(=O)N[C@H](CCCN)C(=O)N[C@@H](CCCN)C(=O)NCC(=O)N[C@H](CCCN)C(=O)N[C@@H](Cc1c[nH]c2ccccc12)C(=O)N[C@H](C(=O)N[C@@H](C)C(=O)NCC(=O)N[C@@H](CO)C(N)=O)[C@@H](C)O` (stereo partly drawn) ({Hexanoyl(4ξ-Me)}-[dN][dY][dW][dOrn][Orn]G[dOrn]WTAGS-NH2), the MIC in the data set with Pseudomonas aeruginosa is 16 µg/mL (≈ 10.7 µM); in the data set on Escherichia coli [1], over 32 µg/mL; in the data set on Escherichia coli [2] it was over 32 µg/mL; with Klebsiella pneumoniae, over 32 µg/mL; with Acinetobacter baumannii it was over 32 µg/mL; in the data set with Staphylococcus aureus, over 32 µg/mL.
On to `CCC(C)CCC(=O)N[C@H](CC(N)=O)C(=O)N[C@H](Cc1ccc(O)cc1)C(=O)N[C@H](C)C(=O)N[C@H](CCCN)C(=O)N[C@@H](CCCN)C(=O)NCC(=O)N[C@H](CCCN)C(=O)N[C@@H](Cc1c[nH]c2ccccc12)C(=O)N[C@H](C(=O)N[C@H](C(=O)NCC(=O)N[C@@H](CO)C(N)=O)[C@@H](C)CC)[C@@H](C)O` (stereo partly drawn) ({Hexanoyl(4ξ-Me)}-[dN][dY][dA][dOrn][Orn]G[dOrn]WTIGS-NH2), for which the MIC with Pseudomonas aeruginosa is 32 µg/mL (≈ 22.5 µM); in the data set with Escherichia coli [1] it was over 32 µg/mL; in the data set with Escherichia coli [2], over 32 µg/mL; with Klebsiella pneumoniae, over 32 µg/mL; in the data set on Acinetobacter baumannii, over 32 µg/mL; in the data set with Staphylococcus aureus, over 32 µg/mL.
For the molecule `CCC(C)CCC(=O)N[C@H](CC(N)=O)C(=O)N[C@H](Cc1ccc(O)cc1)C(=O)N[C@H](Cc1c[nH]c2ccccc12)C(=O)N[C@H](CCCN)C(=O)N[C@@H](CCCN)C(=O)NCC(=O)N[C@H](CCCN)C(=O)N[C@@H](Cc1c[nH]c2ccccc12)C(=O)N[C@H](C(=O)N[C@H](C(=O)NCC(=O)N[C@@H](C)C(N)=O)[C@@H](C)CC)[C@@H](C)O` (stereo partly drawn) ({Hexanoyl(4ξ-Me)}-[dN][dY][dW][dOrn][Orn]G[dOrn]WTIGA-NH2), the MIC in the data set with Pseudomonas aeruginosa is 8 µg/mL (≈ 5.26 µM); in the data set on Escherichia coli [1], 8 µg/mL (≈ 5.26 µM); in the data set with Escherichia coli [2], 8 µg/mL (≈ 5.26 µM); with Klebsiella pneumoniae, 8 µg/mL (≈ 5.26 µM); in the data set on Acinetobacter baumannii, 4 µg/mL (≈ 2.63 µM); in the data set on Staphylococcus aureus, over 32 µg/mL.
On to `CCC(C)CCC(=O)N[C@H](CC(N)=O)C(=O)N[C@H](Cc1ccc(O)cc1)C(=O)N[C@H](Cc1c[nH]c2ccccc12)C(=O)N[C@H](CCCN)C(=O)N[C@@H](CCCN)C(=O)NCC(=O)N[C@H](CCCN)C(=O)N[C@@H](Cc1c[nH]c2ccccc12)C(=O)N[C@@H](C)C(=O)N[C@H](C(=O)NCC(=O)N[C@@H](CO)C(N)=O)[C@@H](C)CC` (stereo partly drawn) ({Hexanoyl(4ξ-Me)}-[dN][dY][dW][dOrn][Orn]G[dOrn]WAIGS-NH2), for which the MIC with Pseudomonas aeruginosa is 4 µg/mL (≈ 2.65 µM); in the data set with Escherichia coli [1], 16 µg/mL (≈ 10.6 µM); in the data set with Escherichia coli [2] it was 8 µg/mL (≈ 5.31 µM); with Klebsiella pneumoniae, 16 µg/mL (≈ 10.6 µM); in the data set with Acinetobacter baumannii it was 16 µg/mL (≈ 10.6 µM); in the data set with Staphylococcus aureus, over 32 µg/mL.
With `CCC(C)CCC(=O)N[C@H](CC(N)=O)C(=O)N[C@H](Cc1ccc(O)cc1)C(=O)N[C@H](Cc1c[nH]c2ccccc12)C(=O)N[C@H](CCCN)C(=O)N[C@@H](CCCN)C(=O)NCC(=O)N[C@H](CCCN)C(=O)N[C@@H](Cc1c[nH]c2ccccc12)C(=O)N[C@H](C(=O)N[C@H](C(=O)N[C@@H](C)C(=O)N[C@@H](CO)C(N)=O)[C@@H](C)CC)[C@@H](C)O` (stereo partly drawn) ({Hexanoyl(4ξ-Me)}-[dN][dY][dW][dOrn][Orn]G[dOrn]WTIAS-NH2), the minimal inhibitory concentration (MIC) is 16 µg/mL (≈ 10.3 µM) in the data set on Pseudomonas aeruginosa; 32 µg/mL (≈ 20.6 µM) with Escherichia coli [1]; 32 µg/mL (≈ 20.6 µM) with Escherichia coli [2]; over 32 µg/mL in the data set with Klebsiella pneumoniae; 32 µg/mL (≈ 20.6 µM) in the data set on Acinetobacter baumannii; over 32 µg/mL with Staphylococcus aureus.
As for `CCC(C)CCC(=O)N[C@H](CC(N)=O)C(=O)N[C@H](Cc1ccc(O)cc1)C(=O)N[C@H](Cc1c[nH]c2ccccc12)C(=O)N[C@H](CCCN)C(=O)N[C@@H](CCCN)C(=O)NCC(=O)N[C@H](CCCN)C(=O)N[C@@H](Cc1c[nH]c2ccccc12)C(=O)N[C@@H](CC(=O)O)C(=O)N[C@H](C(=O)NCC(N)=O)[C@@H](C)CC` (stereo partly drawn) ({Hexanoyl(4ξ-Me)}-[dN][dY][dW][dOrn][Orn]G[dOrn]WDIG-NH2), the MIC in the data set with Escherichia coli [1] and in the data set with Escherichia coli [2] was over 32 µg/mL in each case.
